19 compounds from ChEMBL document CHEMBL1148398, “Design, synthesis, and biological evaluation of thio-containing compounds with serum HDL-cholesterol-elevating properties” (2004) can be followed below.

Holding throughout (assay type): functional
Assay [1] relates to Cricetinae gen. sp. Kind of assay: Percent change in total plasma cholesterol following oral administration of compound in hypercholesterolemic hamsters at 100 mg/kg/day for 14 days. Put shortly: (§1)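 Male Syrian Golden hamsters pre-fed chow plus 0.25% cholesterol for 2 weeks and kept on it. Dosed 100 mg/kg/day by oral gavage in 2% Tween 80/saline for 14 days. Serum total cholesterol and glycerol-blanked triglycerides read enzymatically; lipoproteins separated by FPLC with cholesterol measured in each fraction. % change versus vehicle controls; six per group, p < 0.05.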

The subject of assay [2] is Cricetinae gen. sp. In words: Percent change in triglycerides following oral administration of compound in hypercholesterolemic hamsters at 100 mg/kg/day for 14 days. The method, boiled down: as §1
Assay [3] has as its system Cricetinae gen. sp. In words: Percent change in very low-density lipoprotein cholesterol following oral administration of compound in hypercholesterolemic hamsters at 100 mg/kg/day for 14 days. Put shortly: as §1
The subject of assay [4] is Cricetinae gen. sp. Kind of assay: Percent change in high-density lipoprotein cholesterol following oral administration of compound in hypercholesterolemic hamsters at 100 mg/kg/day for 14 days. The method, boiled down:
as §1

The subject of assay [5] is Cricetinae gen. sp. In words: Percent change in low-density lipoprotein cholesterol following oral administration of compound in hypercholesterolemic hamsters at 100 mg/kg/day for 14 days. The method, boiled down: as §1
For assay [6], the system named is Rattus norvegicus. Kind of assay: Percent change in total plasma cholesterol following oral administration of compound in normal chow-fed rats at 100 mg/kg/day for 4 days. Put shortly: (§2)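 Chow-fed male Sprague–Dawley CD rats, 60–80 g, gavaged 100 mg/kg/day for 4 days in 1.3% Tween 80/0.25% CMC. Fasted overnight, bled 24 h after the last dose. Total cholesterol and glycerol-blanked triglycerides read enzymatically; lipoproteins by FPLC with cholesterol per fraction. % change versus control; six per group, p < 0.05.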

For assay [7], the system named is Rattus norvegicus. Kind of assay: Percent change in total plasma cholesterol in hypercholesterolemic rats dosed at 100 mg/kg/day for 8 days.
For assay [8], the system named is Rattus norvegicus. Kind of assay: Percent change in high-density lipoprotein cholesterol following oral administration of compound in normal chow-fed rats at 100 mg/kg/day for 4 days. Put shortly: as §2
In assay [9] the test system is Rattus norvegicus. In words: Percent change in high-density lipoprotein cholesterol in hypercholesterolemic rats dosed at 100 mg/kg/day for 8 days.
Assay [10] relates to Rattus norvegicus. In words: Percent change in low-density lipoprotein cholesterol following oral administration of compound in normal chow-fed rats at 100 mg/kg/day for 4 days. The method, boiled down: as §2
For assay [11], the system named is Rattus norvegicus. Kind of assay: Percent change in triglycerides in hypercholesterolemic rats at a dose of 100 mg/kg/day for 8 days.
The subject of assay [12] is Rattus norvegicus. In words: Percent change in very low-density lipoprotein cholesterol following oral administration of compound in normal chow-fed rats at 100 mg/kg/day for 4 days. The method, boiled down: as §2
The subject of assay [13] is Rattus norvegicus. In words: Percent change in triglycerides following oral administration of compound in normal chow-fed rats at 100 mg/kg/day for 4 days. Put shortly:
as §2

Take `Cc1cccc(C)c1N1C(=O)CN(C(C)C)C1=S`: the Change was -3.1% in assay [1]; -7.3% in [2]; 8.9% in assay [3]; 1.7% in assay [4]; 17.2% in assay [5]; 56.1% in assay [6]. Besides, the Change in [7] is reported as -25%; in assay [8], 71.2%; in [9], 146%; in [10], -5.8%; in [11], -43%; in assay [12] it was -10.5%. In addition, the Change in assay [13] is -42.9%.

As for `CCN1CC(=O)N(c2ccc(C)cc2C)C1=S`, the Change in assay [1] is 10.7%; in assay [2], 9.6%; in assay [3], 14.5%; in assay [4], 33.3%; in [5], -11.6%; in assay [6], 55.5%. In addition, the Change in assay [7] is given as 25%; in [8], 61.2%; in [9], 83%; in assay [10], 8.3%; in assay [11], -34%; in assay [12] it was 15.6%. Besides, the Change in assay [13] is recorded as -35.4%.

Regarding `CCN1CC(=O)N(c2cccc(Cl)c2Cl)C1=S`, the Change was -8% in [1]; -12.3% in assay [2]; -5.9% in [3]; 0% in [4]; -8.1% in assay [5]; 89.6% in assay [6]. Also, the Change is on record as 11% in assay [7]; 85.3% in [8]; 98% in [9]; 20.4% in assay [10]; -23% in [11]; 57.9% in assay [12]. Also, the Change in [13] was 18.3%.

Consider `CCN1CCC(=O)N(c2ccc(Cl)cc2C)C1=S`, for which the Change in assay [1] is 2%; in assay [2] it was -30.7%; in assay [3], 6.3%; in [4] it was 47.8%; in assay [5], -26.8%; in [6], 80.7%. Also, the Change in [7] is listed as 40%; in assay [8] it was 75.5%; in assay [9], 126%; in [10], 38.9%; in assay [11], -16%; in assay [12], -15%. Moreover, the Change in [13] is given as -53.1%.

For `Cc1cccc(Cl)c1N1C(=O)CON(C)C1=S`, the Change in [1] is -21.4%; in assay [2], 38.6%; in assay [3] it was 5.2%; in assay [4], -28.1%; in assay [5], -22.4%; in assay [6], 40.4%. The Change in [7] is -2.7%; in assay [8] it was 52.8%; in [9], 100%; in assay [10] it was 11.7%; in assay [11], -30%; in assay [12] it was 80.8%. For the same compound, the Change in assay [13] is listed as -61.5%.

Regarding `CCN1C(=S)N(c2cc(Cl)ccc2C)C(=O)C1OC` (configuration not stated), the Change in [1] is reported as 3.8%; in [2], -36.4%; in assay [3], -35.8%; in [4] it was 57.4%; in assay [5], -19%; in assay [6], 102.3%. Besides, the Change in assay [7] was 6%; in assay [8], 91.6%; in assay [9], 140%; in [10] it was 11.9%; in [11], -33%; in assay [12] it was 83.6%. Further, the Change in [13] was -10.6%.

In the case of `Cc1cc(Cl)ccc1N1C(=O)CON(C)C1=S`, the Change in assay [6] is on record as 51.4%; in assay [7] it was 4%; in assay [8], 53.4%; in [9], 221%; in assay [10], 20.8%; in [11], -38%. Further, the results for the Change in assay [12] and in [13] were 114.7% and -4.3%, respectively.

In the case of `CN1OCC(=O)N(c2ccc(Oc3ccccc3)cc2)C1=S`, the Change in [6] is reported as -13%; in assay [7], -25%; in [8], 0%; in assay [9], 102%; in assay [10], -20.5%; in [11], -43%. Besides, the figures for the Change in [12] and in assay [13] were -9.1% and -20.5%, respectively.

As to `CN1CC(=O)N(c2ccc3c(c2)CCC3)C1=S`, the Change is on record as 26% in [6]; -3% in [7]; 46% in [8]; 112% in assay [9]; -40.3% in assay [10]; -26% in assay [11]. The Change in [12] is on record as 26.3%; in assay [13], -0.9%.

In the case of `CCN1CC(=O)N(c2ccccc2C(F)(F)F)C1=S`, the Change in assay [6] was 67.2%; in assay [7] it was 18%; in [8], 103.5%; in assay [9], 116%; in assay [10] it was -13.3%; in assay [11], 35%. For the same compound, the Change in assay [12] is reported as 52.6%; in [13], -6.3%.

Take `CN1OCC(=O)N(c2cccc3c2CCC3)C1=S`: the Change in [6] is given as 78.5%; in assay [7] it was -2%; in [8], 81.8%; in assay [9] it was 192%; in [10], 42.3%; in assay [11] it was -26%. Also, the Change in assay [12] is given as 68%; in [13], -31.2%.

`C#CCN1CC(=O)N(c2c(C)cccc2C)C1=S`: the Change in [6] is 98%; in [7], -15%; in assay [8] it was 85.1%; in assay [9] it was 325%; in assay [10], 27.9%; in [11], 0%. The Change in assay [12] is -23%; in [13], -48.5%.

For `CN1OCC(=O)N(C(c2ccccc2)c2ccccc2)C1=S`, the Change in assay [6] was 17.6%; in assay [7] it was 22%; in assay [8], 33.7%; in assay [9], 60%; in assay [10], 43.8%; in assay [11], 9%. In addition, the Change in [12] was -29.3%; in assay [13], -44.1%.

For `CCN1C(=O)C(=O)N(c2c(C)cccc2C)C1=S`, the Change in assay [6] is reported as 138.2%; in assay [7], -21%; in [8], 114.4%; in assay [9], 186%; in assay [10], 73.2%; in assay [11], -48%. Moreover, the Change in assay [12] is reported as 409.7%; in assay [13], -32.8%.

Turning to `CCc1cccc(C(C)C)c1N1C(=O)CN(CC)C1=S`, the Change was 30.9% in [6]; -62% in assay [7]; 48.7% in assay [8]; 54% in assay [9]; -22.3% in assay [10]; 5% in assay [11]. Moreover, the Change is given as -50% in [12] and -12.2% in [13].

For the compound `CCN1CC(=O)N(c2c(Cl)cccc2Cl)C1=S`, the Change was 57% in assay [6]; 53.4% in [7]; 60.2% in assay [8]; 142% in [9]; 6.8% in assay [10]; -37% in [11]. Moreover, the values for the Change in [12] and in [13] were 0% and -35.8%, respectively.

For `CN1OCC(=O)N(c2ccc(C(C)(C)C)cc2)C1=S`, the Change in assay [6] is reported as 62%; in assay [7] it was 2%; in assay [8] it was 61.6%; in assay [9], 170%; in assay [10], 2.6%; in assay [11] it was -51%. The values for the Change in assay [12] and in [13] were 176.5% and -24.6%, respectively.

With `CCc1cccc(C)c1N1C(=O)CN(CC)C1=S`, the Change in assay [6] is given as 52.8%; in assay [7], -19%; in assay [8] it was 61.9%; in assay [9], 112%; in [10], -6.5%; in [11], -10%. Moreover, the Change in [12] is on record as -29.2%; in [13], -8.2%.

With `CCN1CC(=O)N(c2c(C)cccc2C)C1=S`, the Change in [6] is given as 106.7%; in [7], -28%; in [8], 93.6%; in assay [9], 181%; in assay [10], 43.8%; in assay [11] it was -23%. Besides, the Change in assay [12] is given as 13%; in assay [13] it was -12.8%.
